# Experiments:
# [1] = molecular target: hTLX (construct of the size exclusion chromatography not stated) (human) (UniProt Q9Y466); assay: SEC
# [2] = Size exclusion chromatography of hTLX
# [3] = test system: SHP full-length (NP_035980); assay: Coimmunoprecipitation with SHP; format: binding, mouse; conditions: Co-IP, Flag/HA fusions, Western blot
# [4] = test system: Gal4 transcriptional activity; assay: Gal4 reporter repression assay with Gal4-fused receptor LBDs; format: cell-based; conditions: Gal4-fused receptor LBD, cell reporter assay, AD293 cells
# Method in brief: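 AD293 cells were cotransfected with Gal4-DBD fusions of the hTLX LBD (residues 182–385; H12 deletion residues 182–371) or the dTLX LBD (residues 229–472), wild type or mutant, plus a luciferase reporter. Repression fold is RLU with Gal4 alone relative to RLU with the Gal4-receptor fusion. Expression was checked by anti-Gal4 Western blot. Values are SD, n = 3, with at least two repeats, and groups were compared by two-tailed Student's t-test.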
molecule,measurement,setting,value
hTLX (construct of the size exclusion chromatography not stated) (from UniProt Q9Y466-1 1-385) (natural protein),stoichiometry N,[1],2
hTLX: human TLX (NP_003260),Oligomeric state in solution,[2],formed a dimer in solution
"Atrophin-2: Atrophin-2 (NP_001036046, residues 1087–1566) (protein, left off: Gal4 DNA-binding domain, end not stated, kept) AAKASSSAHEGRLSDPQLSGPGHMRPSFEPPPTTIAAVPPYIGPDTPALRTLSEYARPHVMSPTNRNHPFYMPLNPTDPLLAYHMPGLYNVDPTIRERELREREIREREIRERELRERMKPGFEVKPPELDPLHPATN",Interaction with SHP,[3],able to interact
"COUP-TF2∆H12: human COUP-TF2 residues 76–258, helix H12 deleted (protein, UniProt P24468 76-258, looked up, fragment, ligand-binding domain, H12 deleted) HIECVVCGDKSSGKHYGQFTCEGCKSFFKRSVRRNLSYTCRANRNCPIDQHHRNQCQYCRLKKCLKVGMRREAVQRGRMPPTQPTHGQFALTNGDPLNCHSYLSGYISLLLRAEPYPTSRFGSQCMQPNNIMGIENICELAARMLFSAVEWARNIPFFPDLQITDQVALLRLTWSELFVLNAA",Repressor activity (in words),[4],compromised its repressor activity

# — paper PMC4335298 (Genes & Development, 2015)
